The values that follow come from ChEMBL document CHEMBL1121982 (J Med Chem, 1982).

The target of assay [1] is T1, Delta-type opioid receptor (Rattus norvegicus, UniProt P33533). The experiment in a line: Inhibition of binding of [3H][D-Ala2,D-Leu5]enkephalin to Opioid receptor delta 1 in the rat brain homogenate. The format is tissue-based.
Assay [2] addresses T2, Mu-type opioid receptor (Cavia porcellus, UniProt P97266). The experiment in a line: Inhibitory potency against Opioid receptor mu 1 in the guinea pig ileum assay. The format is functional, tissue-based. The method, boiled down:
(§1)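 Guinea pig ileum bioassay. Twitch-height reduction at several doses gave log dose-response curves.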

Assay [3] concerns the target T3, Mu-type opioid receptor (Rattus norvegicus, UniProt P33535). Put plainly: Inhibition of binding of [3H]naloxone to Opioid receptor mu 1 in the rat brain homogenate. The format is tissue-based.
In assay [4] the target is T4, Delta-type opioid receptor (Mus musculus, UniProt P32300). Put plainly: Inhibitory potency against Opioid receptor delta 1 in the mouse vas deferens assay. The assay is classed as functional, tissue-based. The method, boiled down:
(§2)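 Vasa deferentia were taken from adult male Swiss Webster albino mice (30-50 g) killed by cervical dislocation. Fat, connective tissue and the blood vessel were removed and semen was expressed. Contractions were recorded with a force transducer, and twitch-height reduction at several doses gave log dose-response curves.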

The target in assay [5] is T1, Delta-type opioid receptor. Put plainly: Inhibition of [3H][D-Ala2,D-Leu5]enkephalin binding to Opioid receptor delta 1 in the rat brain homogenate. The format is tissue-based.
Assay [6] concerns the target Mu-type opioid receptor (Cavia porcellus) (UniProt P97266). The experiment in a line: Sensitivity to naloxone against Opioid receptor mu 1 in the guinea pig ileum assay. The assay is classed as functional, tissue-based. Summed up:
(§3)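 Ke for naloxone as antagonist in the isolated tissue assay. It was derived from the ratio of agonist IC50 values measured with and without a fixed naloxone concentration.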

The nature of assay [7]: IC50 ratio measured as inhibitory potencies in mouse vas deferens and guinea pig ileum assays. The assay is classed as functional.
The target of assay [8] is Delta-type opioid receptor (Mus musculus) (UniProt P32300). The experiment in a line: […] in mouse vas deferens assay for Opioid receptor delta 1. The format is functional. Summed up:
as §3

For assay [9], the target named is Delta-type opioid receptor (Rattus norvegicus) (UniProt P33533). The experiment in a line: (§4) Ki ratio measured as the inhibitory effect against delta/mu receptor.
Chain of Delta-type opioid receptor (Rattus norvegicus) (P33533 whole entry): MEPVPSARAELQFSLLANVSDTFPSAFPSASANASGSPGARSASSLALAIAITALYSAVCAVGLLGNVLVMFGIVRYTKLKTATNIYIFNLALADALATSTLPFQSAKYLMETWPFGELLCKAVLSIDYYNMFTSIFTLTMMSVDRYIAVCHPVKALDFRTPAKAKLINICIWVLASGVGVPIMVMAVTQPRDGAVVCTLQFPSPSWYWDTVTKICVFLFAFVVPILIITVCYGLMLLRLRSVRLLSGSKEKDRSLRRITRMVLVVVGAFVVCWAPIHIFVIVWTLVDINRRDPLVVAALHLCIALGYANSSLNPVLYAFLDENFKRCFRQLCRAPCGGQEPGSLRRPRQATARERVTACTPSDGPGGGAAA
For assay [10], the target named is T4, Delta-type opioid receptor. Put plainly: Inhibitory potency against Opioid receptor delta 1 in mouse vas deferens assay. The assay is classed as functional, tissue-based. The method, boiled down:
as §2

The nature of assay [11]: Ki ratio measured as inhibitory effect against delta and mu opioid receptors.
For assay [12], the target named is T3, Mu-type opioid receptor. The experiment in a line: Inhibition of [3H]naloxone binding to Opioid receptor mu 1 in rat brain homogenate. The assay is classed as tissue-based.
Assay [13] concerns the target T1, Delta-type opioid receptor. The experiment in a line: Inhibition of binding of [3H][D-Ala2,D-Leu5]enkephalin to delta receptor in the rat brain homogenate. The format is tissue-based.
Assay [14] addresses T2, Mu-type opioid receptor. The experiment in a line: Inhibitory potency against mu receptor in guinea pig ileum assay. The format is functional, tissue-based. The method, boiled down: as §1
For assay [15], the target named is Delta-type opioid receptor (Mus musculus) (UniProt P32300). Put plainly: IC50 ratio measured as the inhibitory potencies of MVD/GPI.
Chain of Delta-type opioid receptor (Mus musculus) (P32300 whole entry): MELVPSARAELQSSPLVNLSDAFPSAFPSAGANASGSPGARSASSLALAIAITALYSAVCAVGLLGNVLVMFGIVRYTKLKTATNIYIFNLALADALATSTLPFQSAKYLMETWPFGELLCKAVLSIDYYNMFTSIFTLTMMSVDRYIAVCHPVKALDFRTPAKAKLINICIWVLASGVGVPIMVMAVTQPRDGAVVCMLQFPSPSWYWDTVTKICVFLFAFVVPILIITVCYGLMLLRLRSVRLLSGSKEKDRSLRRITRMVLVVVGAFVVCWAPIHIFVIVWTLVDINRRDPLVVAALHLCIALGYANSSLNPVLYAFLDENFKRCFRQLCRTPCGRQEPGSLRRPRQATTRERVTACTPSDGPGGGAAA
Assay [16] has as its target T3, Mu-type opioid receptor. Put plainly: Inhibition of [3H]-naloxone binding to mu receptor in rat brain homogenate. The assay is classed as tissue-based.
Assay [17] concerns the target Mu-type opioid receptor (Cavia porcellus) (UniProt P97266). The experiment in a line: Sensitivity to naloxone against mu receptor in guinea pig ileum assay. The format is functional, tissue-based. The method, boiled down:
as §3

The target in assay [18] is Delta-type opioid receptor (Mus musculus) (UniProt P32300). The description is as §4.
For assay [19], the target named is Mu-type opioid receptor (Mus musculus, UniProt P42866). The experiment in a line: Inhibitory potency against Opioid receptor mu 1 in mouse vas deferens assay. The assay is classed as functional, tissue-based. The method, boiled down: as §2
Chain of Mu-type opioid receptor (Mus musculus, UniProt P42866) (P42866 whole entry): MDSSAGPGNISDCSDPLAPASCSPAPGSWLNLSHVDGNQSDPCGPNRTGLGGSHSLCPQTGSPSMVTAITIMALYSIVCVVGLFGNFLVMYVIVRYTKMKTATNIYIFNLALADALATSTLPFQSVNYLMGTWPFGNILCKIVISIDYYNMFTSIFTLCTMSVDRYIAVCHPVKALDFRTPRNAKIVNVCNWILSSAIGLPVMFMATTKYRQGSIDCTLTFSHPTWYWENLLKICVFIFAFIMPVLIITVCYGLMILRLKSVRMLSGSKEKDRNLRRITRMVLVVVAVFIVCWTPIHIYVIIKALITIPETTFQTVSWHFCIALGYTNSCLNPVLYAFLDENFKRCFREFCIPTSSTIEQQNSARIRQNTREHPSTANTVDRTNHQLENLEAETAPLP

T4 sequence (P32300 whole entry): as the sequence (P32300 whole entry) above
Chain of Mu-type opioid receptor (Cavia porcellus) (P97266 whole entry): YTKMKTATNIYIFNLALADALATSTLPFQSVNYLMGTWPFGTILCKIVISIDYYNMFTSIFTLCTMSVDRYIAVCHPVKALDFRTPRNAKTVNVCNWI
T2 sequence (P97266 whole entry): as above
T3 sequence (P33535 whole entry): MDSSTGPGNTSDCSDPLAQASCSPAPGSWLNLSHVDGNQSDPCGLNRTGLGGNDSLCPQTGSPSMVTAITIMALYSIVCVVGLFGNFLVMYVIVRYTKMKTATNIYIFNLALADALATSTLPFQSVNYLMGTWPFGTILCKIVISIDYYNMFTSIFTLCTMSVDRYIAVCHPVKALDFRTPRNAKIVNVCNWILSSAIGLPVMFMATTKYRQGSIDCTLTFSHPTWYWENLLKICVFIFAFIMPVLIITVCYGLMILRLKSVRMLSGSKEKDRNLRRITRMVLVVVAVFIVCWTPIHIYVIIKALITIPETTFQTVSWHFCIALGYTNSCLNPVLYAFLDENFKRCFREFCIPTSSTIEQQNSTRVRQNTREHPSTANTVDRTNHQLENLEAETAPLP
T1 sequence (P33533 whole entry): as the sequence (P33533 whole entry) above

In the case of `CC(C)C[C@@H]1NC(=O)[C@H](Cc2ccccc2)NC(=O)CNC(=O)[C@H](NC(=O)[C@@H](N)Cc2ccc(O)cc2)CCNC1=O`, the IC50 in assay [1] was determined as 253 nM; against Mu-type opioid receptor [2], 14.1 nM; on Mu-type opioid receptor [3], 24.9 nM; in [4], 81.4 nM. Moreover, the Ki on Mu-type opioid receptor [3] was 13.8 nM; in assay [5], 115 nM.

In the case of `CC(=O)O.CCCC[C@@H](NC(=O)[C@@H](N)Cc1ccc(O)cc1)C(=O)NCC(=O)N[C@@H](Cc1ccccc1)C(=O)N[C@@H](CC(C)C)C(N)=O`, the IC50 in assay [1] came to 9.57 nM; against Mu-type opioid receptor [2], 24.6 nM; at Mu-type opioid receptor [3], 4.08 nM; in [4] it was 25.2 nM. Moreover, the Ke was 0.729 nM in [6] and 3.19 nM in assay [8]. In addition, the Ratio in assay [7] turned out to be 1.02; in assay [9], 1.92. Besides, the Ki on Mu-type opioid receptor [3] stood at 2.27 nM; in assay [5], 4.35 nM.

As for `CC(=O)O.CCC[C@@H](NC(=O)[C@@H](N)Cc1ccc(O)cc1)C(=O)NCC(=O)N[C@@H](Cc1ccccc1)C(=O)N[C@@H](CC(C)C)C(N)=O`, the IC50 in assay [1] amounted to 6.81 nM; against Mu-type opioid receptor [2], 23.2 nM; at Mu-type opioid receptor [3] it was 5.89 nM; in assay [4] it was 21 nM. In addition, the Ke in [6] stood at 0.227 nM; in assay [8], 3.52 nM. Moreover, the figures for the Ratio in assay [7] and in assay [9] were 0.905 and 0.95, respectively. Also, the Ki on Mu-type opioid receptor [3] came out at 3.27 nM; in assay [5], 3.1 nM.

Take `CC(=O)O.CC(C)C[C@@H]1NC(=O)[C@H](Cc2ccccc2)NC(=O)CNC(=O)[C@H](NC(=O)[C@@H](N)Cc2ccc(O)cc2)CCNC1=O`: the Ratio in assay [7] came out at 5.77.

As for `CC(=O)O.CC[C@@H](NC(=O)[C@@H](N)Cc1ccc(O)cc1)C(=O)NCC(=O)N[C@@H](Cc1ccccc1)C(=O)N[C@@H](CC(C)C)C(N)=O`, the IC50 in [1] stood at 8.94 nM; against Mu-type opioid receptor [2], 28.7 nM; in assay [10] it was 45.6 nM; at Mu-type opioid receptor [3], 10.1 nM. In addition, the Ke turned out to be 0.181 nM in [6] and 1.5 nM in assay [8]. The Ratio in [7] was 1.59; in [9] it was 0.72. Moreover, the Ki on Mu-type opioid receptor [3] worked out at 5.61 nM; in assay [5] it was 4.06 nM.

On to `CC(=O)O.CC(C)C[C@@H]1NC(=O)[C@H](Cc2ccccc2)NC(=O)CNC(=O)[C@H](NC(=O)[C@@H](N)Cc2ccc(O)cc2)CNC1=O`, for which the Ratio turned out to be 1.01 in [11] and 3.12 in [7]. Also, the Ke in assay [6] was determined as 0.275 nM; in [8], 0.387 nM. The concentration for half-maximal inhibition (IC50) came to 23.4 nM against Mu-type opioid receptor [2], 95.8 nM on Mu-type opioid receptor [3], 73.1 nM in assay [4] and 118 nM in assay [13]. Further, the inhibition constant (Ki) at Mu-type opioid receptor [12] is 53.2 nM; in assay [5] it was 53.6 nM.

As for `CC(C)C[C@H](NC(=O)[C@H](Cc1ccccc1)NC(=O)CNC(=O)[C@@H](C)NC(=O)[C@@H](N)Cc1ccc(O)cc1)C(N)=O`, the Ke turned out to be 0.401 nM in [6] and 2.36 nM in assay [8]. Further, the IC50 came to 7.63 nM at Mu-type opioid receptor [14] and 8.26 nM in assay [4].

Consider `CC(C)C[C@@H]1NC(=O)[C@@H](Cc2ccccc2)NC(=O)CNC(=O)[C@H](NC(=O)[C@@H](N)Cc2ccc(O)cc2)CCNC1=O`, for which the Ratio in [11] came to 8.33. Moreover, the Ke was found to be 0.122 nM in [6] and 0.576 nM in assay [8].

Turning to `CC(C)C[C@@H]1NC(=O)[C@H](Cc2ccccc2)NC(=O)CNC(=O)[C@H](NC(=O)[C@@H](N)Cc2ccc(O)cc2)CCCNC1=O`, the Ratio in [15] was found to be 9.9; in assay [18] it was 3.18. For the same compound, the results for the IC50 (in assay [1]; at Mu-type opioid receptor [16]; at Mu-type opioid receptor [2]) were 221 nM, 56.6 nM and 48 nM, respectively. For the same compound, the inhibitory constant (Ki) at Mu-type opioid receptor [3] came out at 31.4 nM; in assay [5], 100 nM. Moreover, the Ke turned out to be 0.216 nM in [8] and 0.671 nM in assay [17].

On to `CC(C)C[C@@H]1NC(=O)[C@H](Cc2ccccc2)NC(=O)CNC(=O)[C@H](NC(=O)[C@@H](N)Cc2ccc(O)cc2)CCCCNC1=O`, for which the Ratio in assay [15] was found to be 29.4; in [18], 1.18. Besides, the concentration for half-maximal inhibition (IC50) was found to be 32.2 nM in assay [1], 4.8 nM at Mu-type opioid receptor [2], 141 nM in assay [10] and 22.4 nM at Mu-type opioid receptor [3]. Also, the Ke in assay [6] was determined as 0.416 nM; in [8], 0.36 nM. Also, the Ki at Mu-type opioid receptor [3] stood at 12.4 nM; in [5], 14.6 nM.

As for `CC(=O)O.N[C@@H](Cc1ccc(O)cc1)C(=O)N[C@@H]1CCCCNC(=O)[C@H](Cc2ccccc2)NC(=O)CNC1=O`, the Ratio came to 14.4 in assay [11] and 4.77 in assay [7]. In addition, the IC50 in assay [1] was 98.3 nM; against Mu-type opioid receptor [2], 7.09 nM; on Mu-type opioid receptor [3], 5.58 nM; in assay [4] it was 33.8 nM. Besides, the Ki in assay [1] stood at 44.7 nM; at Mu-type opioid receptor [3], 3.1 nM. Further, the Ke in assay [6] amounted to 0.875 nM; in [8], 0.606 nM.

On to `CC(=O)O.CC(C)C[C@H]1NC(=O)[C@H](Cc2ccccc2)NC(=O)CNC(=O)[C@H](NC(=O)[C@@H](N)Cc2ccc(O)cc2)CCCCNC1=O`, for which the Ratio was 4.59 in assay [11] and 7.32 in [7]. The IC50 in assay [1] came out at 47.8 nM; against Mu-type opioid receptor [2], 2.39 nM; on Mu-type opioid receptor [3], 8.51 nM; in [4] it was 17.5 nM. For the same compound, the Ke came to 0.553 nM in [6] and 2.37 nM in assay [8]. In addition, the Ki turned out to be 4.73 nM on Mu-type opioid receptor [3] and 21.7 nM in assay [5].

For the compound `CN1CC[C@]23CCCC[C@H]2[C@H]1Cc1ccc(O)cc13` [LEVORPHANOL], the Ke in [6] came to 0.127 nM; in assay [8] it was 0.587 nM. The Ratio in assay [7] was found to be 16.4. The IC50 on Mu-type opioid receptor [2] was 17 nM; at Mu-type opioid receptor [19], 278 nM.

The IC50 is the concentration at which inhibition is half-maximal. By Ki is commonly meant a dissociation constant, usually derived from enzyme kinetics or from competition with a known ligand. A high value points to a looser hold on the target.
